Assay results reported in ChEMBL document CHEMBL1687719, “Absence of CD4+ T lymphocytes, CD8+ T lymphocytes, or B lymphocytes has different effects on the efficacy of posaconazole and benznidazole in treatment of experimental acute Trypanosoma cruzi infection” (2009).
Calls of active or inactive are those of the source. No cut-off for these calls is given here.

Key:
[1] = system: Trypanosoma cruzi; assay: Antitrypanosomal activity against Trypanosoma cruzi Y infected in CD8+ T-lymphocyte knockout C57BL/6 mouse assessed as occurrence of subpatent level of parasitemia at 20 mg/kg/day, po administered twice daily for 20 consecutive days measured 60 days post infection; assay type: functional, organism-based
Procedure, shortened: (§1)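 Ip infection was 5,000 Y-strain blood trypomastigotes. From 4 dpi mice got 20 mg/kg/day orally in two daily doses (2% methylcellulose/0.5% Tween 80) for 20 days. Fresh tail blood was examined microscopically, daily from 4–16 dpi and every other day to 60 dpi. Reactivation was scored as return of patent parasitemia after treatment. Parasitemia curves were compared by Mann-Whitney.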

[2] = system: Trypanosoma cruzi; assay: Antitrypanosomal activity against Trypanosoma cruzi Y infected in CD8+ T-lymphocyte knockout C57BL/6 mouse assessed as number of mouse with reactivated parasite at 100 mg/kg/day, po administered once daily for 20 consecutive days measured 60 days post infection; assay type: functional
Procedure, shortened: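 Mice infected ip with 5,000 Y-strain blood trypomastigotes. From day 4 they were given drug orally in water with gum arabic for 20 days. Reactivation was scored as reappearance of circulating parasites after treatment ended, seen by microscopy of fresh tail blood. Sampling was daily from day 4 to 16 and then every other day up to day 60.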

[3] = system: Trypanosoma cruzi; assay: Antitrypanosomal activity against Trypanosoma cruzi Y infected in B-lymphocyte knockout C57BL/6 mouse assessed as number of mouse with reactivation of infection at 100 mg/kg/day, po administered once daily for 20 consecutive days measured 22 days post infection; assay type: functional, organism-based
Procedure, shortened: (§2)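 Ip infection was 5,000 Y-strain blood trypomastigotes. Oral dosing at 100 mg/kg/day, once daily in gum arabic water, ran from 4 dpi for 20 days. Parasitemia was read by microscopy of fresh tail blood, daily from 4–16 dpi, then every other day to 60 dpi. Reactivation was scored as patent parasitemia returning after treatment ended.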

[4] = system: Trypanosoma cruzi; assay: Antitrypanosomal activity against Trypanosoma cruzi Y infected in CD4+ T-lymphocyte knockout C57BL/6 mouse assessed as reactivation of parasite in mouse at 20 mg/kg/day, po administered twice daily for 20 consecutive days measured 60 days post infection; assay type: functional, organism-based; procedure, shortened: as §1
[5] = system: Trypanosoma cruzi; assay: Antitrypanosomal activity against Trypanosoma cruzi Y infected in CD4+ T-lymphocyte knockout C57BL/6 mouse assessed as reactivation of parasite in mouse at 100 mg/kg/day, po administered once daily for 20 consecutive days measured 60 days post infection; assay type: functional, organism-based; procedure, shortened: as §2
[6] = system: Trypanosoma cruzi; assay: Antitrypanosomal activity against Trypanosoma cruzi Y infected in C57BL/6 mouse assessed as increase in survival of mouse at 100 mg/kg/day, po administered once daily for 20 consecutive days measured 60 days post infection; assay type: functional; conditions: 1440 h
Procedure, shortened: (§3)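 Mice were infected ip with 5,000 blood trypomastigotes of the Y strain, kept by serial passage in Swiss-Webster mice. From 4 dpi they got 100 mg/kg/day orally once daily for 20 consecutive days, dissolved in water with gum arabic. Survival was followed to 60 dpi, with mean survival time and survival rate taken. Untreated and vehicle-treated infected mice served as controls. Rates compared by chi-square with Bonferroni.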

[7] = system: Trypanosoma cruzi; assay: Antitrypanosomal activity against Trypanosoma cruzi Y infected in C57BL/6 mouse assessed as mean survival time at 100 mg/kg/day, po administered once daily for 20 consecutive days measured 60 days post infection; assay type: functional; procedure, shortened: as §3
[8] = system: Trypanosoma cruzi; assay: Antitrypanosomal activity against Trypanosoma cruzi Y infected in C57BL/6 mouse assessed as cure rate in mouse at 100 mg/kg/day, po administered once daily for 20 consecutive days measured 60 days post infection; assay type: functional
Procedure, shortened: (§4)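 Mice infected ip with 5,000 blood trypomastigotes (Y strain kept by serial passage in Swiss-Webster mice). Oral dosing started day 4 post-infection and ran 20 consecutive days, drug dissolved in water with gum arabic. Fresh tail blood was examined microscopically daily days 4–16, then every other day to day 60. Parasitemia-negative mice were bled at day 60 by orbital sinus, 0.5 ml into two tubes of LIT medium, 28°C for 30–60 days, then examined microscopically. Cure meant negative fresh blood plus negative hemoculture. Rates were compared by chi-square with Bonferroni.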

[9] = system: Trypanosoma cruzi; assay: Antitrypanosomal activity against Trypanosoma cruzi Y infected in CD4+ T-lymphocyte knockout C57BL/6 mouse assessed as increase in survival of mouse at 100 mg/kg/day, po administered once daily for 20 consecutive days measured 60 days post infection; assay type: functional; conditions: 1440 h; procedure, shortened: as §3
[10] = system: Trypanosoma cruzi; assay: Antitrypanosomal activity against Trypanosoma cruzi Y infected in CD4+ T-lymphocyte knockout C57BL/6 mouse assessed as mean survival time at 100 mg/kg/day, po administered once daily for 20 consecutive days measured 60 days post infection; assay type: functional; procedure, shortened: as §3
[11] = system: Trypanosoma cruzi; assay: Antitrypanosomal activity against Trypanosoma cruzi Y infected in CD4+ T-lymphocyte knockout C57BL/6 mouse assessed as cure rate in mouse at 100 mg/kg/day, po administered once daily for 20 consecutive days measured 60 days post infection; assay type: functional; procedure, shortened: as §4
[12] = system: Trypanosoma cruzi; assay: Antitrypanosomal activity against Trypanosoma cruzi Y infected in CD8+ T-lymphocyte knockout C57BL/6 mouse assessed as increase in survival of mouse at 100 mg/kg/day, po administered once daily for 20 consecutive days measured 60 days post infection; assay type: functional; conditions: 1440 h; procedure, shortened: as §3
[13] = system: Trypanosoma cruzi; assay: Antitrypanosomal activity against Trypanosoma cruzi Y infected in CD8+ T-lymphocyte knockout C57BL/6 mouse assessed as mean survival time at 100 mg/kg/day, po administered once daily for 20 consecutive days measured 60 days post infection; assay type: functional; procedure, shortened: as §3
[14] = system: Trypanosoma cruzi; assay: Antitrypanosomal activity against Trypanosoma cruzi Y infected in CD8+ T-lymphocyte knockout C57BL/6 mouse assessed as cure rate in mouse at 100 mg/kg/day, po administered once daily for 20 consecutive days measured 60 days post infection; assay type: functional; procedure, shortened: as §4
[15] = system: Trypanosoma cruzi; assay: Antitrypanosomal activity against Trypanosoma cruzi Y infected in B-lymphocyte knockout C57BL/6 mouse assessed as increase in survival of mouse at 100 mg/kg/day, po administered once daily for 20 consecutive days measured 60 days post infection; assay type: functional; conditions: 1440 h; procedure, shortened: as §3
[16] = system: Trypanosoma cruzi; assay: Antitrypanosomal activity against Trypanosoma cruzi Y infected in B-lymphocyte knockout C57BL/6 mouse assessed as mean survival time at 100 mg/kg/day, po administered once daily for 20 consecutive days measured 60 days post infection; assay type: functional; procedure, shortened: as §3
[17] = system: Trypanosoma cruzi; assay: Antitrypanosomal activity against Trypanosoma cruzi Y infected in B-lymphocyte knockout C57BL/6 mouse assessed as cure rate in mouse at 100 mg/kg/day, po administered once daily for 20 consecutive days measured 60 days post infection; assay type: functional; procedure, shortened: as §4
[18] = system: Trypanosoma cruzi; assay: Antitrypanosomal activity against Trypanosoma cruzi Y infected in CD4+ T-lymphocyte knockout C57BL/6 mouse assessed as occurrence of subpatent parasitemia level in mouse at 20 mg/kg/day, po administered twice daily for 20 consecutive days measured 4 to 24 days post infection; assay type: functional, organism-based; procedure, shortened: as §1
[19] = system: Trypanosoma cruzi; assay: Antitrypanosomal activity against Trypanosoma cruzi Y infected in CD4+ T-lymphocyte knockout C57BL/6 mouse assessed as occurrence of subpatent parasitemia level in mouse at 100 mg/kg/day, po administered once daily for 20 consecutive days measured 4 to 24 days post infection; assay type: functional, organism-based; procedure, shortened: as §2
[20] = system: Trypanosoma cruzi; assay: Antitrypanosomal activity against Trypanosoma cruzi Y infected in CD4+ T-lymphocyte knockout C57BL/6 mouse assessed as reactivation of parasite in mouse at 100 mg/kg/day, po administered once daily for 20 consecutive days measured 11 days post infection; assay type: functional, organism-based; procedure, shortened: as §2
[21] = system: Trypanosoma cruzi; assay: Antitrypanosomal activity against Trypanosoma cruzi Y infected in CD8+ T-lymphocyte knockout C57BL/6 mouse assessed as occurrence of subpatent level of parasitemia at 100 mg/kg/day, po administered once daily for 20 consecutive days measured 60 days post infection; assay type: functional, organism-based; procedure, shortened: as §2
[22] = system: Trypanosoma cruzi; assay: Antitrypanosomal activity against Trypanosoma cruzi Y infected in CD8+ T-lymphocyte knockout C57BL/6 mouse assessed as occurrence of low level of circulating parasites at 100 mg/kg/day, po administered once daily for 20 consecutive days measured 15 days after the end of treatment

Q: What does the source list for `O=C(Cn1ccnc1[N+](=O)[O-])NCc1ccccc1` [BENZNIDAZOLE]?
A: Activity [1]: Active; Activity [2]: 22%; Activity [3]: inactive; Activity [4]: inactive; Activity [5]: inactive; survival at 100 mg/kg/day [6]: 100%; MST [7]: >60 days; Activity [8]: 86%; survival at 100 mg/kg/day [9]: 6%; MST [10]: 53.7 days; Activity [11]: 0%; survival at 100 mg/kg/day [12]: 86%; MST [13]: 58.8 days; Activity [14]: 66%; survival at 100 mg/kg/day [15]: 67%; MST [16]: 59.3 days; Activity [17]: 22%; Activity [18]: Active; Activity [19]: Active; Activity [20]: inactive; Activity [21]: Active; Activity [22]: Active
